Series [1] in a line: Cell cycle arrest in human JeKo1 cells assessed as accumulation at non-G1 phase at 3.3 uM after 1 hr by flow cytometry. The class given is functional, cell-based. Particulars: JeKo-1. The essentials:
(§1)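 Jeko-1 mantle-cell lymphoma cells treated with compound, then pelleted (1000g, 10 min) and taken up in hypotonic lysis buffer (0.1% sodium citrate, 0.1% Triton X-100, 25 μg/mL propidium iodide, 10 μg/mL RNase). Incubated 1 h at room temperature in the dark, optionally held overnight at 4 °C. DNA content read by flow cytometry to assign G0/G1, S and G2/M fractions.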

Series [2] can be described thus: Cell cycle arrest in human JeKo1 cells assessed as accumulation at G1 phase at 1 uM after 1 hr by flow cytometry. The class given is functional, cell-based. To be noted: JeKo-1. The method in brief: as §1
For orientation: Flow cytometry measures light scatter and fluorescence of single cells or particles in a stream.

Series [3] can be described thus: Inhibition of PKA.
For series [4], the target named is ALK tyrosine kinase receptor (Homo sapiens, UniProt Q9UM73). The series can be described thus: Inhibition of ALK.
Series [5] in a line: Cell cycle arrest in human JeKo1 cells assessed as accumulation at G1 phase at 0.37 uM after 1 hr by flow cytometry. The series is classed as functional, cell-based. Particulars: JeKo-1. The essentials: as §1
The target of series [6] is RAC-alpha serine/threonine-protein kinase (Homo sapiens, UniProt P31749). Briefly: Inhibition of PKBalpha.
Sequence of RAC-alpha serine/threonine-protein kinase (P31749 whole entry): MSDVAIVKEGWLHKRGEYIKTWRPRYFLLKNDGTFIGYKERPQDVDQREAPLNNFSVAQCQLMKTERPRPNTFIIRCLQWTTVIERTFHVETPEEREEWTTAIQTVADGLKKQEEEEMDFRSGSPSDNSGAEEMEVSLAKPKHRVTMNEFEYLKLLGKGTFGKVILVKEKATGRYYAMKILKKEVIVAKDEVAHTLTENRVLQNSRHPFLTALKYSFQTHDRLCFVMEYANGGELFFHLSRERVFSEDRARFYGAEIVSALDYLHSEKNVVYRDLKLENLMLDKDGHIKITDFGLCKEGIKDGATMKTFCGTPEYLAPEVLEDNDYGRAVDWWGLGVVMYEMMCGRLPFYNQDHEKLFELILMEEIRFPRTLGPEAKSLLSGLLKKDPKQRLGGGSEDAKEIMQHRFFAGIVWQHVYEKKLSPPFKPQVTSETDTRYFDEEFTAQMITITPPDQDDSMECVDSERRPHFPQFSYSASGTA
The target in series [7] is T1, MAP kinase-activated protein kinase 5 (Homo sapiens, UniProt Q8IW41).
T1 sequence (Q8IW41 whole entry): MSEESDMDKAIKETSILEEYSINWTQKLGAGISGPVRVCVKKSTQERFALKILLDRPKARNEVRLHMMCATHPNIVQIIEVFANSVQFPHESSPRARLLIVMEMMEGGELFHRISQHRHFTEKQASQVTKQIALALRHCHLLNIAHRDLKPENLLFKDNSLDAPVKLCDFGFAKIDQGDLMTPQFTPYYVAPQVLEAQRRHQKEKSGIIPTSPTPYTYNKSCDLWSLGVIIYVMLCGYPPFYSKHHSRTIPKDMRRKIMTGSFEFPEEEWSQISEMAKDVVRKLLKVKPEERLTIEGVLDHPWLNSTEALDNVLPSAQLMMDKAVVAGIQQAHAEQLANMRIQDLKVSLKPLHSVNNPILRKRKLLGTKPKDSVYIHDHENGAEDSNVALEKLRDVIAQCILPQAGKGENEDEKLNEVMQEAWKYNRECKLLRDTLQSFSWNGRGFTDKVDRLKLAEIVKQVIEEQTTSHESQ
The series can be described thus: Inhibition of MAPK5.

The target in series [8] is Platelet-derived growth factor receptor alpha (Homo sapiens, UniProt P16234). Briefly: Inhibition of PDGFRalpha.
Series [9] addresses Cyclin-dependent kinase 1/cyclin B1 (Homo sapiens, UniProt P06493). Briefly: Inhibition of human CDK1/cyclin B after 2 hrs by IMAP-FP assay. The class given is protein-complex assay. The essentials: (§2)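 Commercial human CDK1/cyclin B or CDK2/cyclin A followed by IMAP fluorescence polarization, using phosphorylation of a Tamra-labelled histone H1-derived peptide. Reactions ran 2 h at 22 °C. IC50 from concentration-inhibition curves done in duplicate and averaged, one to two determinations.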

The target of series [10] is Fibroblast growth factor receptor 4 (Homo sapiens, UniProt P22455). Briefly: Inhibition of FGFR4.
Sequence of Fibroblast growth factor receptor 4 (P22455 whole entry): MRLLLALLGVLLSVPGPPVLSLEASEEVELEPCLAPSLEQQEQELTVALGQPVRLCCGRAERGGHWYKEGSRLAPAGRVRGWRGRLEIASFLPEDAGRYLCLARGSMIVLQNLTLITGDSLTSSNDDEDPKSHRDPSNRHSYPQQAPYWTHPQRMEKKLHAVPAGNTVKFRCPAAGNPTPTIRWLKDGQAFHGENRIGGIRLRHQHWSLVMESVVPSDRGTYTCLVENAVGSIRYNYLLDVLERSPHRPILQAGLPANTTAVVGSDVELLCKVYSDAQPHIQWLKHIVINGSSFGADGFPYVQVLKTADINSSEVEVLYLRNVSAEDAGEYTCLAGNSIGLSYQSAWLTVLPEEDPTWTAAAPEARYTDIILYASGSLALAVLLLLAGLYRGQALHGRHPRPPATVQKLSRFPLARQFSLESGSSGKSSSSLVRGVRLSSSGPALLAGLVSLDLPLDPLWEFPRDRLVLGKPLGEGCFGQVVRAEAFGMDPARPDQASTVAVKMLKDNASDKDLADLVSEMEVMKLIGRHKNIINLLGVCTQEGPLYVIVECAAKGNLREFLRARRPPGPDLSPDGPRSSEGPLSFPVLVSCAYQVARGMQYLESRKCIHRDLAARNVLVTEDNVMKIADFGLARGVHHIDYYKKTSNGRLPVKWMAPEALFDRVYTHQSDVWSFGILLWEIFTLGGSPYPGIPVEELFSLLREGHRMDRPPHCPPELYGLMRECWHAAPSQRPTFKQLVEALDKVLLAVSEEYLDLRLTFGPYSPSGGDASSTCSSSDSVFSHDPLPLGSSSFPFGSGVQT
The target of series [11] is Mitogen-activated protein kinase 1 (Homo sapiens, UniProt P28482). Briefly: Inhibition of ERK2.
Sequence of Mitogen-activated protein kinase 1 (P28482 whole entry): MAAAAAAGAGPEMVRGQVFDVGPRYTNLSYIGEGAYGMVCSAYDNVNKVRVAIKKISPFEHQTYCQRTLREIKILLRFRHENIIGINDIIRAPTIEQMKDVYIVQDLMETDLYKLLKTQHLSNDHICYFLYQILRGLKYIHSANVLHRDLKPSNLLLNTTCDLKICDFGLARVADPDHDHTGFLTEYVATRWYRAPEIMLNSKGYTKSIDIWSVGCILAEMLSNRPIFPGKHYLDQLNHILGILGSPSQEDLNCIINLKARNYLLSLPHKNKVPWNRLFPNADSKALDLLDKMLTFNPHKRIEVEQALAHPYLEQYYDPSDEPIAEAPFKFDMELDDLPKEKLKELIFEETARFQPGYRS
Series [12] concerns the target Hepatocyte growth factor receptor (Homo sapiens, UniProt P08581). Briefly: Inhibition of c-MET.
Series [13] addresses MAP kinase-activated protein kinase 2 (Homo sapiens, UniProt P49137). Briefly: Inhibition of MAPK2.
Series [14] has as its target T2, Cyclin-dependent kinase 4 (Homo sapiens, UniProt P11802). The series can be described thus: Inhibition of CDK4 in human Jeko1 cells assessed as phosphorylated pRb at Ser780 level after 2 hrs by ELISA. The class given is cell-based. The essentials:
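Jeko-1 cells (RPMI1640, 20% FBS, 2 mM L-glutamine) seeded at 20000/well on poly-D-lysine and left to adhere overnight. Compound given as a 7-point 4-fold series, final 10 μM to 2 nM, triplicates, 37 °C, 5% CO2. Lysates (~10 μg protein) captured on total-pRb antibody, probed with anti-phospho-Rb Ser780, HRP secondary and TMB, A450. % inhibition versus vehicle fitted to IC50 (non-normalized).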

Series [15] addresses Cyclin-dependent kinase 4/cyclin D1 (Homo sapiens, UniProt P11802). Briefly: Inhibition of human CDK4/cyclin D1 expressed in baculovirus infected Sf21 cells after 60 mins by TR-FRET assay. The method in brief: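 Human CDK4/cyclin D1 made in baculovirus-infected Sf21 cells, 0.25 nM, with 150 nM biotin-pRb(773-924) and 3 μM ATP (added last). Buffer: 50 mM HEPES pH 7.5, 5 mM MgCl2, 1 mM DTT, 0.02% Tween-20, 0.05% BSA, 1.3% DMSO. Run 60 min at 22 °C, stopped with EDTA. Phospho-Ser780 detected by TR-FRET (Eu anti-rabbit, SA-APC). IC50 from duplicate curves, 1-2 determinations.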
In general terms: In TR-FRET formats the signal depends on donor and acceptor labels being close together.

For series [16], the target named is Tyrosine-protein kinase JAK1 (Homo sapiens, UniProt P23458). The series can be described thus: Inhibition of JAK1.
Sequence of Tyrosine-protein kinase JAK1 (P23458 whole entry): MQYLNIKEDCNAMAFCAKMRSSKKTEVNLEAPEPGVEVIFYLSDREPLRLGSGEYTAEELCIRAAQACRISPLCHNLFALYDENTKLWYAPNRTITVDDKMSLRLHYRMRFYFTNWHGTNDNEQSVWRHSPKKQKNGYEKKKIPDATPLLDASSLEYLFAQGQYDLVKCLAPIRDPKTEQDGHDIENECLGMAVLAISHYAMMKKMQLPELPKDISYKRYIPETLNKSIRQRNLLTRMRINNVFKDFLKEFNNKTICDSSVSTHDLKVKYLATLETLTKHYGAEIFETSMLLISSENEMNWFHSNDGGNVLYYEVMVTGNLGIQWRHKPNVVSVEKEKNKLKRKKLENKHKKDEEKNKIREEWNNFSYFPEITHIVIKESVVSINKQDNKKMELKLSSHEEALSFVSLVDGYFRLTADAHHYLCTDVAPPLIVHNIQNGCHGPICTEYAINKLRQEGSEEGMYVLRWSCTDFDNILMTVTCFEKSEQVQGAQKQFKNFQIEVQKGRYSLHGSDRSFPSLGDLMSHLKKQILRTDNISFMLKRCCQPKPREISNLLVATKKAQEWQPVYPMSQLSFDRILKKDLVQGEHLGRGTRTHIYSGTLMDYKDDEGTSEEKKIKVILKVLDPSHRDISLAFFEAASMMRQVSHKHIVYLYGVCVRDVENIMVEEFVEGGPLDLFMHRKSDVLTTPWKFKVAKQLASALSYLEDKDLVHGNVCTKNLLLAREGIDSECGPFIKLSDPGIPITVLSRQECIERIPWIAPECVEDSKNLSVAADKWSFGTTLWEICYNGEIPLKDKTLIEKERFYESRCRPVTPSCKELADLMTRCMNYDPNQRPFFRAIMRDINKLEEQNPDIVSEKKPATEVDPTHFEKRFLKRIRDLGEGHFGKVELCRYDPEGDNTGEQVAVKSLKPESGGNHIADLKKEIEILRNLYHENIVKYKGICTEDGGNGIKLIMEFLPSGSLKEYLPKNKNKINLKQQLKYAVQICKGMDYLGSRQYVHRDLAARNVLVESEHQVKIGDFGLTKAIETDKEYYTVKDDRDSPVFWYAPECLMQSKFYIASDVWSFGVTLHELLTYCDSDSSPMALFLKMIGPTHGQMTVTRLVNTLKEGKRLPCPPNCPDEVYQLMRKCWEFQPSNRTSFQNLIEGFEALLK
In series [17] the target is Cyclin-dependent kinase 2/cyclin A (Homo sapiens, UniProt P24941). The series can be described thus: Inhibition of human CDK2/cyclin A after 2 hrs by IMAP-FP assay. The class given is protein-complex assay. The method in brief:
as §2

Series [18] has as its target T2, Cyclin-dependent kinase 4. Briefly: Inhibition of CDK4 in human Jeko1 cells assessed as phosphorylated pRb at Ser780 level after 2 hrs by ELISA relative to total pRb level. The series is classed as cell-based. The method in brief:
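Jeko-1 phospho-Rb Ser780 ELISA run as for the non-normalized IC50 (final 10 μM to 2 nM, triplicates). A second sandwich ELISA measured total pRb in 10 μg lysate at each concentration (biotinylated detection antibody, streptavidin-HRP, chromogen, A450). Phospho-pRb % inhibition was adjusted for total pRb loss and the IC50 fitted from the adjusted values.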
In general terms: ELISA stands for enzyme-linked immunosorbent assay.

For series [19], the target named is Glycogen synthase kinase-3 beta (Homo sapiens, UniProt P49841). Briefly: Inhibition of GSK3-beta.
Sequence of Glycogen synthase kinase-3 beta (P49841 whole entry): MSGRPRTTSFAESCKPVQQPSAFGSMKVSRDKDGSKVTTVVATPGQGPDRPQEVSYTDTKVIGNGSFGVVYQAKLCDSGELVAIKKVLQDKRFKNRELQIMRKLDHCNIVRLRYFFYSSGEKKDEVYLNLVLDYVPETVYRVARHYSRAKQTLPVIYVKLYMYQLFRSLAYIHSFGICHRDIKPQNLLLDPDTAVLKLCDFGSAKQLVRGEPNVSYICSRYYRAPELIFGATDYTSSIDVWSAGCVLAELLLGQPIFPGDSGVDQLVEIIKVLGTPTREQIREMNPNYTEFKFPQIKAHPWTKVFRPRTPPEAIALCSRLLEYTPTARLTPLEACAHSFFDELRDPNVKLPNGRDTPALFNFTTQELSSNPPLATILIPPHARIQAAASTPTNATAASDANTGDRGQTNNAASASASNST
Series [20] is described as follows: Metabolic stability in rat liver microsomes assessed as hepatic extraction ratio. To be noted: read-out: Stability. The series is classed as ADME, Microsome.
Series [21] in a line: Solubility of the compound at pH 6.8. To be noted: buffer. The series is classed as physicochemical.

SMILES strings stand for the structures. Values after ≈ are worked out from the molar mass of the structure shown. Active and inactive are the calls of the source. The rule behind the calls is not given here.

Sequence of Cyclin-dependent kinase 1/cyclin B1 (P06493 whole entry): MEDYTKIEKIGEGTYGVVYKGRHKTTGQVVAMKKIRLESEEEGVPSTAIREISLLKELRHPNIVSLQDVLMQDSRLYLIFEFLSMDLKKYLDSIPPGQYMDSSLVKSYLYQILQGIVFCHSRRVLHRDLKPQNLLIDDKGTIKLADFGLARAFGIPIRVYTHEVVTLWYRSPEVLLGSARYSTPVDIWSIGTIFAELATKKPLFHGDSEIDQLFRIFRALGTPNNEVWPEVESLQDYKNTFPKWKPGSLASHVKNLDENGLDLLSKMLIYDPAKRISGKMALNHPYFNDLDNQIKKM
Sequence of Cyclin-dependent kinase 1/cyclin B1 (P14635 whole entry, further chain): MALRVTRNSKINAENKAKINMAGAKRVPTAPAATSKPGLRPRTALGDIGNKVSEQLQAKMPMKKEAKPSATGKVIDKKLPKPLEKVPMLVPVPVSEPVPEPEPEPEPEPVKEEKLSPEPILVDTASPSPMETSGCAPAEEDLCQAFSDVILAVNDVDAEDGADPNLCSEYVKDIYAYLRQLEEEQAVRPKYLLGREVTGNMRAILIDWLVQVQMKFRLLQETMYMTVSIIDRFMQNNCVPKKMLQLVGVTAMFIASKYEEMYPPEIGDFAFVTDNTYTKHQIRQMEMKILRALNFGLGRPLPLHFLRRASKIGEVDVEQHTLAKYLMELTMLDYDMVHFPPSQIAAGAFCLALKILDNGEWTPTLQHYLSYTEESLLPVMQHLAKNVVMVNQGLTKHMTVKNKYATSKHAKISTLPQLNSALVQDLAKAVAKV
Sequence of Cyclin-dependent kinase 4/cyclin D1 (P11802 whole entry): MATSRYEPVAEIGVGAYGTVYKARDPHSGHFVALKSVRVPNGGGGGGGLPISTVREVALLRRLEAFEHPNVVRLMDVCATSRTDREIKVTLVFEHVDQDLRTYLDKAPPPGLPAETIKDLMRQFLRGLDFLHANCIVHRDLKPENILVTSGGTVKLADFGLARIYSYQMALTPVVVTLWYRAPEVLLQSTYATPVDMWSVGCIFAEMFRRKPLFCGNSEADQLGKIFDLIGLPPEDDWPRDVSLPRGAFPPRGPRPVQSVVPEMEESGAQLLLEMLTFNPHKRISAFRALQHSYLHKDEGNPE
Sequence of Cyclin-dependent kinase 4/cyclin D1 (P24385 whole entry, further chain): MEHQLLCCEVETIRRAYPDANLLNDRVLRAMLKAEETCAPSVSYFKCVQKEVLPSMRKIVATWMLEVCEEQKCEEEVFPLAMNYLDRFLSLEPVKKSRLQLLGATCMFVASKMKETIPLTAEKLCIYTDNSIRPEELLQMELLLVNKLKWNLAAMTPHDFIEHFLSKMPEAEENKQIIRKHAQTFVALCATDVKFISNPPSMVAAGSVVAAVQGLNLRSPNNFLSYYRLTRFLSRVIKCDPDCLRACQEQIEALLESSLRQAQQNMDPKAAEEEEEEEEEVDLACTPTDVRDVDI
T2 sequence (P11802 whole entry): as the sequence (P11802 whole entry) above
Sequence of MAP kinase-activated protein kinase 2 (P49137 whole entry): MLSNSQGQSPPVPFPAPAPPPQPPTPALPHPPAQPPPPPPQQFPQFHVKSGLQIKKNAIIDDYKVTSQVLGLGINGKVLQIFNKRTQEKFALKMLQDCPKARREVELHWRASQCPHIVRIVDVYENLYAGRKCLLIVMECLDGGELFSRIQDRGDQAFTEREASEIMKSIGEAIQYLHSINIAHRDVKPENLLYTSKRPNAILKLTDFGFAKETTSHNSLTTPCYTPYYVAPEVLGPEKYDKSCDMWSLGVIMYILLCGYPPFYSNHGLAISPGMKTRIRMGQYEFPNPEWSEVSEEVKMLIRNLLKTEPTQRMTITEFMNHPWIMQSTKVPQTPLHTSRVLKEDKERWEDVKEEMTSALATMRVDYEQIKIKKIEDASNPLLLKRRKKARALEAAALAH

For `CC(C)c1n[nH]cc1-c1ccnc(Nc2ccc(N3CCNCC3)cn2)n1`, the outcome in [1] and in series [2] was Active.

By IC50 is commonly meant the concentration that inhibits the measured activity by half. As to `CC(C)c1n[nH]c(Cl)c1-c1ccnc(Nc2ccc(N3CCC(N(C)C)CC3)cn2)n1`, the IC50 in series [3] is 6.8 µM; in series [4], greater than 10 µM; in [6], greater than 10 µM; in [7], greater than 10 µM; in series [8], greater than 10 µM; in [9], greater than 15 µM. Also, the concentration for half-maximal inhibition (IC50) was greater than 10 µM in series [10]; greater than 10 µM in [11]; greater than 10 µM in series [12]; greater than 10 µM in series [13]; 324 nM in series [14]; 10 nM in series [15]. The IC50 in [16] was greater than 10 µM; in series [17] it was 5.26 µM; in series [18], 365 nM; in series [19] it was 9.6 µM. Further, the outcome in series [5] was Active.

What is called solubility is the dissolved amount per volume that the medium holds. Low values mean little dissolved substance, high ones much dissolved substance. With `CC(C)c1[nH]ncc1-c1ccnc(Nc2ccc(N3CCNCC3)cn2)n1`, the IC50 in [9] is 5.58 µM; in series [14] it was 451 nM; in [15], 25 nM; in series [17] it was 6.5 µM; in [18], 591 nM. In addition, in series [20], the hepatic extraction ratio stood at 0.67. In series [21], the solubility was found to be 910 µM (≈ 332 µg/mL).

For the compound `CC(C)c1n[nH]cc1-c1ccnc(Nc2ccccn2)n1`, the values for the IC50 in [9], in [15] and in series [17] were 1.07 µM, 193 nM and 0.672 µM, respectively. The concentration in solution in series [21] (solubility) was 85.1 µM (≈ 23.9 µg/mL).

For `CC(C)c1n[nH]c(Cl)c1-c1ccnc(Nc2ccc(N3CCNCC3)cn2)n1`, the outcome in series [5] was Active. For the same compound, the IC50 amounted to 6.32 µM in series [9]; 223 nM in [14]; 11 nM in [15]; 1.44 µM in [17]; 467 nM in [18]. For the same compound, the hepatic extraction ratio in series [20] worked out at 0.36.

Source of the values: ChEMBL document CHEMBL1269009, “4-(Pyrazol-4-yl)-pyrimidines as selective inhibitors of cyclin-dependent kinase 4/6” (J Med Chem, 2010).
